Bioassay records deposited in PubChem BioAssay by Broad Institute.
rRNA inh HTS: reduced GFP signal of wild-type E. coli, primary screen, bacterial rRNA inhibitor project, GFP/RFP fluorescence, OD600, single point; E. coli WT GFP vs humanized-ribosome RFP mutants, 24 h; stronger effect = lower value; DMSO median 0, no signal -100; GFP signal change (wild-type ribosome), % (concentration not given with the values); 1.6% of 350,000 active; AID 720706, 2013;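 active = significant combined selectivity score with lowered wild-type GFP, culture density cut under 30%, mutant RFP and density less affected; inactive = any of these conditions unmet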
AF4-AF9 inh: inhibitors of AF4 peptide binding to AF9, primary screen, biochemical, AlphaScreen, biotin-AF4 peptide, FLAG-AF9, single point; Protein AF-9 (Homo sapiens), P42568; inhibition, % at 10 µM; 0.47% of 350,000 active; AID 651704, 2012;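 active = every replicate reaching a set inhibition limit, whatever the replicate mean, cut at about 25% in these data; inconclusive = mean inhibition reaches that limit but some replicates miss it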;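 note: 0% = plate neutral control median and 100% = total signal loss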
Target sequence (P42568 whole entry, looked up): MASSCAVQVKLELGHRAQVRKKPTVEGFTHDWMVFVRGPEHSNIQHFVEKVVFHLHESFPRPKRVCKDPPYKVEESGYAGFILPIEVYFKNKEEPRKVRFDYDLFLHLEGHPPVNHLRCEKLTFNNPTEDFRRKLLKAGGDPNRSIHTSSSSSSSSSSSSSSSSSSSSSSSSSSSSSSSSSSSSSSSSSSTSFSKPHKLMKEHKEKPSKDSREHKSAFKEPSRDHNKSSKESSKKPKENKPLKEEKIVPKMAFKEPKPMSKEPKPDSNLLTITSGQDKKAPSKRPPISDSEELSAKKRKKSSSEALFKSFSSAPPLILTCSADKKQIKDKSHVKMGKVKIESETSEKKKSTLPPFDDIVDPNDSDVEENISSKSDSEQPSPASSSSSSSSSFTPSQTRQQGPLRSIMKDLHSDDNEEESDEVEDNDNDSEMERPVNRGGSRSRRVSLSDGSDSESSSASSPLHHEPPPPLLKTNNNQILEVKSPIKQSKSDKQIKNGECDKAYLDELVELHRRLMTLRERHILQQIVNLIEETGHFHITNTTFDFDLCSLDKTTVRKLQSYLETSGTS
Cneo AK release: Cryptococcus neoformans cell lysis inducers, primary screen, AK release luminescence, single concentration. 0.2% of 360,000 active. C. neoformans lysis, adenylate kinase release luminescence, 4 h; normalised: neutral wells 0, clomiphene wells 100. lysis activity, % at 15 µM;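 active = mean lysis activity across replicates of at least 80%, whatever share of replicates individually reach that level; inactive = mean lysis activity below 80%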
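Assay system: Cryptococcus neoformans yeast cells / Dosing: single-point compound dose / Timing: 4 h at 37 °C static, read 1 h later / Measured by: luminescence of released adenylate kinase using an AK detection reagent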
PfHsp90 set2: growth inhibition of PfHsp90-expressing yeast, primary screen, antimalarial PfHsp90 inhibitor project, S. cerevisiae, BacTiter-Glo luminescence, single point, set 2; AID 504621, 2011; inhibition, % at 9.4 µM; BacTiter-Glo ATP, 48 h; yeast lacking PDR1 and PDR3 efflux regulators; 0.32% of 310,000 active;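 active = every replicate shows inhibition above about 80%, whatever the replicate mean, limit read from the data; inconclusive = mean inhibition reaches the set limit but some replicate falls short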;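 note: 0% = DMSO neutral controls and 100% = 20 µM radicicol positive controls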
DENV2 CPE rescue: inhibitors of DENV2 cytopathic effect, primary screen, cell-based, plate reader, single concentration; DENV2-infected cells, cytopathic effect rescue; CPE inhibition, % at 9.99 µM; 1.7% of 350,000 active; in the data active = CPE inhibition above about 20%, passing the limit was not always enough; inconclusive = no clear call, values can overlap the other calls; tested in BHK-21 cells;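 note: 0% = median of neutral control wells and 100% = median of positive control wells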
S100A4 MyoIIA: inhibitors of S100A4-myosin IIA peptide binding, primary screen, biochemical, fluorescence polarization, TAMRA-MyoIIA peptide. 0.14% of 360,000 active. AID 652163, 2013. inhibition, % at 10.7 µM. Protein S100-A4 (Homo sapiens), P26447;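 active = mean inhibition of at least 70% across replicates, with every replicate also reaching that level; inconclusive = mean inhibition reaches 70% but some replicates fall short; inactive = mean inhibition below 70%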
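assay system = human S100A4 monomer with TAMRA-labelled myosin IIA peptide | also added = labelled myosin peptide probe, 5 nM | incubation = 5 min between mix addition and reading | control set = DMSO and TFP controls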
* marks the source's active call; other numbers are inactive results; u = inconclusive; x = no result given; ! = a repeat was not active. Most compounds without a hit are left out; they make up all but 3.2% or so of the library.

SMILES | rRNA inh HTS | AF4-AF9 inh | Cneo AK release | PfHsp90 set2 | DENV2 CPE rescue | S100A4 MyoIIA
CCS(=O)(=O)N1CC2(CN(Cc3cccnc3)[C@H](CO)c3c2c2ccc(OC)cc2n3C)C1 | -2 | x | x | x | x | x
COc1ccc(NC(=O)N2CCCCN3[C@H](C2)[C@H](c2ccc(-c4ccccc4C)cc2)[C@@H]3CO)cc1 | -7 | 0 | -7 | x | 27* | -5
O=C(NC[C@@H]1CC[C@@H]2[C@@H](CN2S(=O)(=O)c2ccccc2[N+](=O)[O-])O1)C1CCOCC1 | x | 28* | x | x | 0 | -4
CC(C)(C)C1CCC(=NOC(=O)c2ccc(F)cc2)CC1 (configuration not stated) | -41* | 1 | x | -80 | 1 | -3
C[C@H]1CCCCO[C@H](CN(C)Cc2ccc3c(c2)OCO3)[C@@H](C)CN([C@@H](C)CO)C(=O)c2cc(NS(=O)(=O)c3cccs3)ccc2O1 | 1 | x | -15 | x | 41*! | x
COc1ccc(-c2csc3nc(-c4ccccc4OC)oc(=O)c23)cc1 | -20* | 3 | 1 | 10 | -3 | -2
O=C(C1CC1)N1CC(=O)N2[C@H](CO)[C@@H](c3ccc(C#CCc4ccccc4)cc3)[C@@H]2C1 | -4 | -1 | x | x | -1 | -13
COc1ccc(NC(=O)N(C)C[C@@H]2OCCCC[C@@H](C)Oc3ccc(NC(=O)c4ccncc4)cc3C(=O)N([C@H](C)CO)C[C@H]2C)cc1 | -1 | x | -2 | x | 20* | x
COc1ccc(S(=O)(=O)N2CCOCC2)cc1NC(=O)Cc1ccsc1 | 21 | -49 | 4 | 27 | 3 | -1
CCCCC(=O)N1CCN(c2nc3ccc(Br)cc3s2)CC1 | -20* | -2 | 11 | 3 | 1 | -8
C[C@H](O)C#Cc1ccc2c(c1)O[C@@H](CN(C)C(=O)c1ccccc1)[C@@H](C)CN([C@@H](C)CO)S2(=O)=O | -1 | -3 | 11 | x | -1 | -5
CCN(CC)S(=O)(=O)c1ccc(N2CCCC2)c(NC(=O)Cc2ccc(OC)cc2)c1 | -34* | 6 | 0 | -19 | 14 | 3
Cc1ccc(S(=O)(=O)NCCNc2ccc([N+](=O)[O-])cc2)cc1 | -27* | 8 | 6 | 11 | -1 | -11
C(=C\c1sc(Nc2ccccc2)n[n+]1-c1ccccc1)/c1ccccc1 | -3 | 31* | -1 | -1 | 52* | -2
CCCNC(=O)Nc1ccc2c(c1)C(=O)N(C)C[C@@H](OC)[C@@H](C)CN(C(=O)C1CCCCC1)[C@H](C)CO2 | -2 | x | x | x | x | x
COc1ccc(CNC(=O)N(C)C[C@H]2OCc3ccccc3-c3ccccc3C(=O)N([C@@H](C)CO)C[C@H]2C)cc1 | -4 | -2 | 0 | x | -2 | 3
C[C@@H]1CN([C@H](C)CO)C(=O)Cc2cc(NC(=O)CCCN(C)C)ccc2O[C@H]1CN(C)C(=O)Nc1ccc2c(c1)OCO2 | 6 | -38 | 4 | x | 1 | 14
COc1ccc(/C=c2\s/c(=C\C(=O)C(C)(C)C)[nH]c2=O)cc1O | -26* | u | x | -13 | -5 | 1
O=C(N1CCOCC1)N(CCN1CCOCC1)Cc1cccc2ccccc12 | x | x | 1 | 0 | x | x
COc1ccc(S(=O)(=O)N(C)C[C@@H]2OCCCC[C@H](C)Oc3ccc(NS(=O)(=O)c4ccc(C)cc4)cc3C(=O)N([C@H](C)CO)C[C@@H]2C)cc1 | 1 | 0 | 0 | x | 14 | 2
